Source: ChEMBL document CHEMBL1177827, “Discovery of novel 1H-imidazol-2-yl-pyrimidine-4,6-diamines as potential antimalarials” (Bioorg Med Chem Lett, 2010)
Converted amounts (≈) assume the structure as drawn. Values belong to the compound of their own block, whether it stands above or below them.

How the values were obtained:
[1] = tested on: Plasmodium falciparum; test: Antimalarial activity Plasmodium falciparum 3D7; assay type: functional, organism-based
Procedure, shortened: (§1)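 P. falciparum-infected human red blood cell proliferation assay, with SYBR Green staining as the read-out of parasite growth. EC50 is the mean of two experiments. Each plate carries mefloquine, sulfadoxine and artemisinin as internal standards.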

[2] = tested on: Plasmodium falciparum; test: Antimalarial activity Plasmodium falciparum K1; assay type: functional, organism-based; procedure, shortened: as §1
[3] = Metabolic stability in human microsomes assessed as extraction ratio; assay type: ADME, Microsome
[4] = AUC (0 to infinity) in mouse; assay type: ADME, organism-based; set-up: time infinity; conditions: plasma
[5] = Cmax in mouse; assay type: ADME, organism-based; conditions: in vivo
[6] = tested on: Plasmodium falciparum; test: Antimalarial activity Plasmodium falciparum 3BAG; assay type: functional, organism-based; procedure, shortened: as §1
[7] = Half life in mouse; assay type: ADME, organism-based; conditions: in vivo
[8] = tested on: Plasmodium falciparum; test: Antimalarial activity Plasmodium falciparum W2; assay type: functional, organism-based; procedure, shortened: as §1
[9] = tested on: Plasmodium falciparum; test: Antimalarial activity Plasmodium falciparum 7G8; assay type: functional, organism-based; procedure, shortened: as §1
[10] = tested on: Plasmodium falciparum; test: Antimalarial activity Plasmodium falciparum FcB1; assay type: functional, organism-based; conditions: FcB1/Columbia; procedure, shortened: as §1
[11] = Metabolic stability in mouse microsomes assessed as extraction ratio; assay type: ADME, Microsome
[12] = Oral bioavailability in mouse; assay type: ADME, organism-based; conditions: in vivo
[13] = Metabolic stability in rat microsomes assessed as extraction ratio; assay type: ADME, Microsome
[14] = tested on: Plasmodium falciparum; test: Antimalarial activity Plasmodium falciparum TM91C235; assay type: functional, organism-based; procedure, shortened: as §1
[15] = tested on: Plasmodium falciparum; test: Antimalarial activity Plasmodium falciparum Dd2; assay type: functional, organism-based; procedure, shortened: as §1
[16] = tested on: Plasmodium falciparum; test: Antimalarial activity Plasmodium falciparum NF54; assay type: functional, organism-based; procedure, shortened: as §1
[17] = tested on: Plasmodium falciparum; test: Antimalarial activity Plasmodium falciparum CAMP R; assay type: functional, organism-based; conditions: CampR; procedure, shortened: as §1
[18] = tested on: Plasmodium falciparum; test: Antimalarial activity Plasmodium falciparum HB3; assay type: functional, organism-based; procedure, shortened: as §1
[19] = tested on: Plasmodium falciparum; test: Antimalarial activity Plasmodium falciparum D6; assay type: functional, organism-based; procedure, shortened: as §1
[20] = Thermodynamic solubility at pH 6.8; assay type: physicochemical; conditions: buffer
Procedure, shortened: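 Thermodynamic solubility measured at pH 6.8, reported in […].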

[21] = tested on: Plasmodium falciparum; test: Antimalarial activity Plasmodium falciparum C188; assay type: functional, organism-based; procedure, shortened: as §1
[22] = tested on: Plasmodium falciparum; test: Antimalarial activity Plasmodium falciparum FCR3; assay type: functional, organism-based; conditions: FCR-3/Gambia; procedure, shortened: as §1
[23] = tested on: Plasmodium falciparum; test: Antimalarial activity Plasmodium falciparum D10; assay type: functional, organism-based; procedure, shortened: as §1

SMILES: FC(F)(F)Oc1ccc(Nc2cc(Nc3nccn3-c3cc(N4CCOCC4)cc(C(F)(F)F)c3)ncn2)cc1
- EC50 [1]: 532 nM

SMILES: O=C(NCCc1c[nH]cn1)c1cccc(-n2ccnc2Nc2cc(Nc3ccc(OC(F)(F)F)cc3)ncn2)c1
- EC50 [1]: 1780 nM

SMILES: Cc1c(Nc2ccc(OC(F)(F)F)cc2)ncnc1Nc1nccn1-c1cccc(C(F)(F)F)c1
- EC50 [1]: 4680 nM

SMILES: Cc1nc(Nc2ccc(OC(F)(F)F)cc2)cc(Nc2nccn2-c2cccc(C(=O)NCCc3c[nH]cn3)c2)n1
- EC50 [1]: 822 nM

SMILES: FC(F)(F)Oc1ccc(Nc2cc(Nc3nccn3-c3cccc(C(F)(F)F)c3)nc(Oc3ccccc3)n2)cc1
- EC50 [1]: 116 nM

SMILES: CS(=O)(=O)c1nc(Nc2ccc(OC(F)(F)F)cc2)cc(Nc2nccn2-c2cccc(C(F)(F)F)c2)n1
- EC50 [1]: 291 nM

SMILES: CN(c1cc(Nc2ccc(OC(F)(F)F)cc2)ncn1)c1nccn1-c1cccc(C(F)(F)F)c1
- EC50 [1]: 3830 nM

SMILES: COc1nc(Nc2ccc(OC(F)(F)F)cc2)cc(Nc2nccn2-c2cccc(C(F)(F)F)c2)n1
- EC50 [1]: 190 nM

SMILES: FC(F)(F)Oc1ccc(Nc2cc(Nc3nccn3-c3cccc(C(F)(F)F)c3)nc(C(F)(F)F)n2)cc1
- EC50 [1]: 353 nM

SMILES: CSc1nc(Nc2ccc(OC(F)(F)F)cc2)cc(Nc2nccn2-c2cccc(C(F)(F)F)c2)n1
- EC50 [1]: 107 nM

SMILES: FC(F)(F)Oc1ccc(Nc2cc(Nc3nccn3-c3cccc(C(F)(F)F)c3)ncn2)cc1
- EC50 [1]: 436 nM

SMILES: FC(F)(F)Oc1ccc(Nc2cc(Nc3nccn3-c3cc(Br)cc(C(F)(F)F)c3)ncn2)cc1
- EC50 [1]: 223 nM

SMILES: Oc1nc(Nc2ccc(OC(F)(F)F)cc2)cc(Nc2nccn2-c2cccc(C(F)(F)F)c2)n1
- EC50 [1]: 5440 nM

SMILES: FC(F)(F)Oc1ccc(Nc2nccc(Nc3nccn3-c3cccc(C(F)(F)F)c3)n2)cc1
- EC50 [1]: 432 nM

SMILES: FC(F)(F)Oc1ccc(Nc2cc(Nc3nccn3-c3cccc(C(F)(F)F)c3)nc(N3CCOCC3)n2)cc1
- EC50 [1]: 113 nM

SMILES: FC(F)(F)Oc1ccc(Nc2ncnc(Nc3nccn3-c3cccc(C(F)(F)F)c3)n2)cc1
- EC50 [1]: 1330 nM

SMILES: Cc1nc(Nc2ccc(OC(F)(F)F)cc2)cc(Nc2nccn2-c2cccc(C(F)(F)F)c2)n1
- EC50 [1]: 114 nM

SMILES: OCCN1CCN(c2cc(-n3ccnc3Nc3cc(Nc4ccc(OC(F)(F)F)cc4)ncn3)cc(C(F)(F)F)c2)CC1
- EC50 [1]: 175 nM

SMILES: FC(F)(F)Oc1ccc(Nc2cc(Nc3nccn3-c3cc(N4CCC(N5CCCC5)CC4)cc(C(F)(F)F)c3)ncn2)cc1
- EC50 [1]: 92 nM

SMILES: CN1CCN(CCNc2cc(-n3ccnc3Nc3cc(Nc4ccc(OC(F)(F)F)cc4)ncn3)cc(C(F)(F)F)c2)CC1
- EC50 [1]: 91 nM

SMILES: O=C(NCCN1CCOCC1)c1cccc(-n2ccnc2Nc2cc(Nc3ccc(OC(F)(F)F)cc3)ncn2)c1
- EC50 [1]: 249 nM

SMILES: Cc1nc(Nc2ccc(OC(F)(F)F)cc2)cc(Nc2nccn2-c2cccc(C(=O)N3CCN(CCO)CC3)c2)n1
- EC50 [1]: 768 nM

SMILES: Cc1nc(Nc2ccc(OC(F)(F)F)cc2)cc(Nc2nccn2-c2cccc(C(=O)NCCN3CCCC3)c2)n1
- EC50 [1]: 168 nM

SMILES: Cc1nc(Nc2ccc(OC(F)(F)F)cc2)cc(Nc2nccn2-c2cccc(C(=O)NCCCN3CCCC3)c2)n1
- EC50 [1]: 224 nM

SMILES: Cc1nc(Nc2ccc(OC(F)(F)F)cc2)cc(Nc2nccn2-c2cccc(C(=O)NCCCN3CCN(C)CC3)c2)n1
- EC50 [1]: 239 nM

SMILES: FC(F)(F)Oc1ccc(Nc2ccnc(Nc3nccn3-c3cccc(C(F)(F)F)c3)n2)cc1
- EC50 [1]: 268 nM

SMILES: FC(F)(F)Oc1ccc(Nc2nc(Nc3nccn3-c3cccc(C(F)(F)F)c3)c3ccccc3n2)cc1
- EC50 [1]: 564 nM

SMILES: FC(F)(F)Oc1ccc(Oc2cc(Nc3nccn3-c3cccc(C(F)(F)F)c3)ncn2)cc1
- EC50 [1]: 4240 nM

SMILES: C[C@@H]1CC[C@H]2[C@@H](C)C(=O)O[C@@H]3O[C@@]4(C)CC[C@@H]1[C@]32OO4 [ARTEMISININ]
- EC50 [1]: 10 nM

Second part, the compound after the results:

- EC50 [2]: 88 nM
- hepatic extraction ratio [3]: < 0.28
- AUC(0-inf) [4]: 14.2 µM·h
- Cmax [5]: 946 nM
- EC50 [6]: 60 nM
- half-life [7]: 12 h
- EC50 [8]: 120 nM
- EC50 [9]: 95 nM
- EC50 [10]: 50 nM
- hepatic extraction ratio [11]: < 0.17
- bioavailability [12]: 30%
- hepatic extraction ratio [13]: 0.264
- EC50 [14]: 58 nM
- EC50 [15]: 71 nM
- EC50 [16]: 33 nM
- EC50 [17]: 50 nM
- EC50 [18]: 46 nM
- EC50 [19]: 50 nM
- solubility thermodynamic [20]: 40 µg/mL (≈ 69.1 µM)
- EC50 [21]: 140 nM
- EC50 [22]: 139 nM
- EC50 [1]: 34 nM
- EC50 [23]: 15 nM
SMILES: CN1CCN(c2nc(Nc3ccc(OC(F)(F)F)cc3)cc(Nc3nccn3-c3cccc(C(F)(F)F)c3)n2)CC1

- EC50 [1]: 53 nM
SMILES: FC(F)(F)Oc1ccc(Nc2cc(Nc3nccn3-c3cccc(C(F)(F)F)c3)nc(NCCN3CCOCC3)n2)cc1

- EC50 [1]: 60 nM
SMILES: CC(C)Oc1nc(Nc2ccc(OC(F)(F)F)cc2)cc(Nc2nccn2-c2cccc(C(F)(F)F)c2)n1

- EC50 [1]: 74 nM
SMILES: FC(F)(F)Oc1ccc(Nc2cc(Nc3nccn3-c3cccc(C(F)(F)F)c3)nc(-c3ccccc3)n2)cc1

- EC50 [1]: 67 nM
SMILES: Cc1nc(Nc2ccc(OC(F)(F)F)cc2)cc(Nc2nccn2-c2cccc(C(=O)NCCCN3CCOCC3)c2)n1

- EC50 [1]: 49 nM
SMILES: Nc1nc(Nc2ccc(OC(F)(F)F)cc2)cc(Nc2nccn2-c2cccc(C(F)(F)F)c2)n1

- EC50 [1]: 65 nM
SMILES: CN1CCN(c2cc(-n3ccnc3Nc3cc(Nc4ccc(OC(F)(F)F)cc4)ncn3)cc(C(F)(F)F)c2)CC1

- EC50 [1]: 88 nM
SMILES: FC(F)(F)Oc1ccc(Nc2cc(Nc3nccn3-c3cc(N4CCC(N5CCOCC5)CC4)cc(C(F)(F)F)c3)ncn2)cc1

- hepatic extraction ratio [3]: 0.316
- solubility thermodynamic [20]: 110 µg/mL (≈ 166 µM)
- EC50 [1]: 90 nM
SMILES: CN1CCN(C2CCN(c3cc(-n4ccnc4Nc4cc(Nc5ccc(OC(F)(F)F)cc5)ncn4)cc(C(F)(F)F)c3)CC2)CC1

- EC50 [1]: 87 nM
SMILES: FC(F)(F)Oc1ccc(Nc2cc(Nc3nccn3-c3cc(NCCN4CCOCC4)cc(C(F)(F)F)c3)ncn2)cc1

- hepatic extraction ratio [3]: < 0.31
- hepatic extraction ratio [11]: < 0.17
- hepatic extraction ratio [13]: 0.367
- solubility thermodynamic [20]: 80 µg/mL (≈ 141 µM)
- EC50 [1]: 46 nM
SMILES: CCN(CC)CCNC(=O)c1cccc(-n2ccnc2Nc2cc(Nc3ccc(OC(F)(F)F)cc3)nc(C)n2)c1

- hepatic extraction ratio [11]: < 0.17
- hepatic extraction ratio [13]: 0.275
- solubility thermodynamic [20]: 89 µg/mL (≈ 153 µM)
- EC50 [1]: 60 nM
SMILES: CCN1CCCC1CNC(=O)c1cccc(-n2ccnc2Nc2cc(Nc3ccc(OC(F)(F)F)cc3)nc(C)n2)c1 (stereo not given)

- hepatic extraction ratio [3]: < 0.42
- hepatic extraction ratio [11]: < 0.17
- hepatic extraction ratio [13]: 0.243
- solubility thermodynamic [20]: 90 µg/mL (≈ 154 µM)
- EC50 [1]: 69 nM
SMILES: Cc1nc(Nc2ccc(OC(F)(F)F)cc2)cc(Nc2nccn2-c2cccc(C(=O)NCCN3CCOCC3)c2)n1

- EC50 [1]: 54 nM
SMILES: CNc1nc(Nc2ccc(OC(F)(F)F)cc2)cc(Nc2nccn2-c2cccc(C(F)(F)F)c2)n1

- EC50 [1]: 20 nM
SMILES: OC(c1cc(C(F)(F)F)nc2c(C(F)(F)F)cccc12)C1CCCCN1 (stereo not given) [MEFLOQUINE]

- EC50 [1]: 30 nM
SMILES: COc1ncnc(NS(=O)(=O)c2ccc(N)cc2)c1OC [SULFADOXINE]
